Common to all, as to format: cell-based
For assay [1], the target named is T1, Protein cereblon/von Hippel-Lindau disease tumor suppressor (Homo sapiens, UniProt P40337+Q96SW2). Kind of assay: Protac activity at VHL/CRBN in human HeLa cells assessed as CRBN protein abundance at 1 uM after 1 hr by Western blot analysis relative to DMSO. A digest of the protocol: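 HeLa cells (DMEM, 10% FBS, penicillin/streptomycin, L-glutamine; 37 °C, 5% CO2) seeded at 5 × 10⁵ per well overnight, then treated in 0.1% v/v final DMSO. Cells were lysed in RIPA with protease inhibitors and benzonase, and equal protein was run on SDS-PAGE/nitrocellulose blots probed with anti-CRBN. Bands were normalised to β-tubulin and expressed relative to mean 0.1% DMSO vehicle.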

Assay [2] deals with T1, Protein cereblon/von Hippel-Lindau disease tumor suppressor. Kind of assay: Protac activity at VHL/CRBN in HEK293 cells assessed as pVHL19 protein abundance at 1 uM after 2 hrs by Western blot analysis relative to DMSO. A digest of the protocol: (§1)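 HEK293 cells (DMEM, 10% FBS, penicillin/streptomycin, L-glutamine; 37 °C, 5% CO2; ≤30 passages) seeded at 1 × 10⁶ per well overnight, then treated with compound at 0.1% v/v final DMSO. Cells were lysed in RIPA with protease inhibitors and benzonase, then clarified. Equal Bradford-quantified protein was immunoblotted for CRBN/VHL. Bands were normalised to β-tubulin and expressed as % of mean 0.1% DMSO vehicle.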
(A western blot detects proteins with antibodies after separation by electrophoresis.)

Assay [3] has the same target. Kind of assay: Protac activity at VHL/CRBN in HEK293 cells assessed as CRBN protein abundance at 1 uM after 1 hr by Western blot analysis relative to DMSO. Summed up:
as §1

For assay [4] the target is unchanged. In words: Protac activity at VHL/CRBN in human HeLa cells assessed as CRBN protein abundance at 1 uM after 24 hrs by Western blot analysis relative to DMSO. A digest of the protocol:
(§2)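 HeLa cells seeded overnight, then exposed to 1 µM compound (0.1% v/v DMSO final) over a time course. Cells were DPBS-washed and RIPA-lysed with protease inhibitors and benzonase; equal protein was loaded. Immunoblots for CRBN and VHL isoforms were quantified against β-tubulin and reported relative to the averaged 0.1% DMSO vehicle.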

Assay [5] shares this target. In words: Protac activity at VHL/CRBN in HEK293 cells assessed as CRBN protein abundance at 5 nM after 4 hrs by Western blot analysis relative to DMSO. A digest of the protocol:
as §1

Assay [6] has the same target. In words: Protac activity at VHL/CRBN in human HeLa cells assessed as CRBN protein abundance at 1 uM after 2 hrs by Western blot analysis relative to DMSO. Summed up: as §2
For assay [7] the target is unchanged. Kind of assay: Protac activity at VHL/CRBN in HEK293 cells assessed as pVHL30 protein abundance at 1 uM after 12 hrs by Western blot analysis relative to DMSO. A digest of the protocol: as §1
The target is the same in assay [8]. In words: Protac activity at VHL/CRBN in HEK293 cells assessed as pVHL19 protein abundance at 5000 nM after 4 hrs by Western blot analysis relative to DMSO. Summed up: as §1
Assay [9] shares this target. In words: Protac activity at VHL/CRBN in human HeLa cells assessed as induction of CRBN degradation at 1 uM after 4 hrs by Western blot analysis relative to control. Summed up: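 HeLa cells (5 × 10⁵, DMEM + 10% FBS, 37 °C, 5% CO₂, ≤30 passages) seeded overnight, then treated 4 h with compound at single or graded concentrations (0.1% v/v DMSO final). RIPA lysates equalised by Bradford; SDS-PAGE and anti-CRBN/anti-VHL immunoblots; bands normalised to β-tubulin and expressed as % of mean DMSO vehicle. DC₅₀ from fit of band intensity versus log[concentration].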

Assay [10] shares this target. Kind of assay: Protac activity at VHL/CRBN in HEK293 cells assessed as CRBN protein abundance at 1 uM after 2 hrs by Western blot analysis relative to DMSO. Summed up: as §1
For assay [11] the target is unchanged. Kind of assay: Protac activity at VHL/CRBN in HEK293 cells assessed as pVHL30 protein abundance at 10000 nM after 4 hrs by Western blot analysis relative to DMSO. Summed up: as §1

T1 sequence (P40337 whole entry, looked up): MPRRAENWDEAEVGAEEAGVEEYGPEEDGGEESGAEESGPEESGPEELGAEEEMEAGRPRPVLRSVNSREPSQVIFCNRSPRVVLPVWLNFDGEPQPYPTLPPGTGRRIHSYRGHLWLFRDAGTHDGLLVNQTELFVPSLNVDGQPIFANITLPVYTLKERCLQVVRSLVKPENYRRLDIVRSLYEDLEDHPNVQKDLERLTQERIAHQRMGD
T1 sequence (Q96SW2 whole entry, looked up): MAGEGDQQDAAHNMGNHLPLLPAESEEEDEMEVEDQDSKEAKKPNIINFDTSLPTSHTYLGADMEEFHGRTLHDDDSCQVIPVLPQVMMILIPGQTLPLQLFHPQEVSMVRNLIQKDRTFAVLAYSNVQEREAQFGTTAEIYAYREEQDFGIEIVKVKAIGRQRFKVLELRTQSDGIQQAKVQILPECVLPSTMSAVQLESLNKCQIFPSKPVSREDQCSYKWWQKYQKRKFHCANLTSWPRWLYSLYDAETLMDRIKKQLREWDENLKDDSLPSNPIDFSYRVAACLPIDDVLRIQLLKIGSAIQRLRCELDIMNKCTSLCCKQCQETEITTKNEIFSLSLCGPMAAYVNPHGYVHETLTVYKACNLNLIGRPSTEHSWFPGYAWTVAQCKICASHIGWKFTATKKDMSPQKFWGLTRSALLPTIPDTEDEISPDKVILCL

For the molecule `Cc1ncsc1-c1ccc(CNC(=O)[C@@H]2C[C@@H](O)CN2C(=O)[C@@H](NC(=O)COCCCCCOCCOCCCCCOCC(=O)NCCNc2cccc3c2C(=O)N(C2CCC(=O)NC2=O)C3=O)C(C)(C)C)cc1` (some centres not stated), the Activity came out at 57% in assay [1]; 109% in [2]; 14% in assay [3]; 13% in assay [4]; 102% in assay [5]; 27% in [6]. Also, the Activity in assay [7] worked out at 113%; in assay [8], 109%; in [9] it was 64%; in assay [10], 9%; in assay [11], 128%. Besides, the %max in assay [9] was 75%.

Values taken from ChEMBL document CHEMBL4665633, “Cereblon versus VHL: Hijacking E3 ligases against each other using PROTACs” (Bioorg Med Chem, 2019).
